For assay [1], the species on record is Mus musculus. Nature of the assay: Effective dose against Leishmania donovani (Leishmania donovani) amastigotes in mouse peritoneal macrophages. Particulars: read-out: ED50 (the source's name); call rule not given here. In kind it is functional. The procedure, abridged:
(§1)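 Mouse peritoneal macrophages kept on chamber slides in RPMI 1640 with 10% heat-inactivated foetal calf serum, 37 °C, 5% CO2, and infected with L. donovani MHOM/ET/69/L82 amastigotes taken from infected hamster spleens. After 24 h, compounds were added in a 3-fold dilution series in quadruplicate for 5 days. Slides were methanol-fixed and Giemsa-stained, then scored for the proportion of infected macrophages.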

The species entered for assay [2] is Mus musculus. Nature of the assay: Effective dose against […]; Toxic to the macrophages. It counts as functional.
The test system of assay [3] is Trypanosoma brucei. In words: Effective dose against Trypanosoma brucei) bloodstream form trypomastigotes in HMI-9 medium. Particulars: read-out: ED50 (the source's name).
The target in assay [4] is T1, Trypanothione reductase (Trypanosoma cruzi, UniProt P28593). Nature of the assay: Inhibitory activity against recombinant Trypanosoma cruzi (Trypanosoma cruzi) Trypanothione reductase. Conditions: read-out: I50. In short, it runs like this: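 Recombinant T. cruzi TR, overexpressed in E. coli JM109 and homogeneous by SDS-PAGE, was used at about 0.3 µg/mL. Assay at 25 °C in 0.02 M HEPES pH 7.25 with 0.15 M KCl, 1 mM EDTA, 0.12 mM trypanothione disulfide and 0.1 mM NADPH, read at 340 nm. I50 came from nonlinear least-squares fitting of velocity versus inhibitor concentration using the linear competitive inhibition equation.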
T1 sequence (P28593 whole entry): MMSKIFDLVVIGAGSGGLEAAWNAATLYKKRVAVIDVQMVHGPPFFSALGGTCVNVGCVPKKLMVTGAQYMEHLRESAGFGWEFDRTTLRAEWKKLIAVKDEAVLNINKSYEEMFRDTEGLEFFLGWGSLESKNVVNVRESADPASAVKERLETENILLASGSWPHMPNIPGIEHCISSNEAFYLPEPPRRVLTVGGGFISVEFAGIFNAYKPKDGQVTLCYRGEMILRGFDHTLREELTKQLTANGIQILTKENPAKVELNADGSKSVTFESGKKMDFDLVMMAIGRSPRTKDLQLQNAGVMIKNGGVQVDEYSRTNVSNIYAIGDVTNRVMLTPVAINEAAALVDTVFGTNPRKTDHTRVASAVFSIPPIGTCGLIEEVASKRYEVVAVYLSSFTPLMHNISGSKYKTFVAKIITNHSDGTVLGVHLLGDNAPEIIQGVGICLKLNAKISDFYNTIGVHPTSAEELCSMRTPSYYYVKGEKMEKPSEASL

The species named for assay [5] is Mus musculus. Nature of the assay: Effective dose against Trypanosoma cruzi (Trypanosoma cruzi) trypomastigotes in mouse peritoneal macrophages. Particulars: read-out: ED50 (the source's name). It counts as functional.
For assay [6], the species on record is Mus musculus. In words: Effective dose against Trypanosoma […]) trypomastigotes in mouse peritoneal macrophages. In kind it is functional. Particulars: read-out: ED50 (the source's name).
Assay [7] is filed under the species Mus musculus. Nature of the assay: Effective dose against Leishmania donovani (Leishmania donovani) amastigotes in mouse peritoneal macrophages; Range is 10-30 uM. In kind it is functional. Conditions: read-out: ED50 (the source's name). In short, it runs like this: as §1
For assay [8], the species on record is Mus musculus. Nature of the assay: Effective dose against Trypanosoma uM. In kind it is functional.
In assay [9] the target is T2, Glutathione reductase, mitochondrial (Homo sapiens, UniProt P00390).
T2 sequence (P00390 whole entry): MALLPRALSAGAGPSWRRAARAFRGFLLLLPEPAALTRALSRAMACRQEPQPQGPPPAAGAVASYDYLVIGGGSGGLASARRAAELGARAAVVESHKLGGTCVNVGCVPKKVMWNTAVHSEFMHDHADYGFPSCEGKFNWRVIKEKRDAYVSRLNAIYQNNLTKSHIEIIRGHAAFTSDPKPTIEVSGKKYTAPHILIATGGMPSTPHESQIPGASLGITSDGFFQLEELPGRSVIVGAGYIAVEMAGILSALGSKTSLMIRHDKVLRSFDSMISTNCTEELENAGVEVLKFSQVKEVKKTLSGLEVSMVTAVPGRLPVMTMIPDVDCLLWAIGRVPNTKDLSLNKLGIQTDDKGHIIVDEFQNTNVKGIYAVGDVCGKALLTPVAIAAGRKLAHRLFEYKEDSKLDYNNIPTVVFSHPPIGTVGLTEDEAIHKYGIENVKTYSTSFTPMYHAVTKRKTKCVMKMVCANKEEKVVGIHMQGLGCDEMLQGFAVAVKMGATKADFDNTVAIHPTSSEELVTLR
Nature of the assay: Inhibitory activity against human erythrocyte glutathione reductase; '*' indicates No inhibition. In short, it runs like this: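 Enzyme was isolated from human erythrocytes and assayed spectrophotometrically at 340 nm under literature conditions. Compounds were tested up to 1 mM, or 0.1 mM where solubility was limited.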

The subject of assay [10] is Trypanosoma brucei. Nature of the assay: Effective dose against Trypanosoma brucei) bloodstream form trypomastigotes; <3, >1. Particulars: read-out: ED50 (the source's name).
The target in assay [11] is T1, Trypanothione reductase. In words: Inhibitory activity against recombinant Trypanosoma cruzi (Trypanosoma cruzi) Trypanothione reductase; No inhibition at 1000 uM.

Turning to `O=C(CCC(=O)N1c2ccccc2Sc2ccc(Cl)cc21)NNc1ccccc1`, the EC50 came out at 34.2 µM in the assay listed under Mus musculus [1] and 15.2 µM in the assay on Trypanosoma brucei [3]. Besides, in the assay filed under Mus musculus [2], the ED50 entry is “Toxic”. Moreover, the IC50 at Trypanothione reductase [4] amounted to 151 µM.
With `C/C(=N/OCc1ccccc1)c1ccc2c(c1)N(CCCN(C)C)c1ccccc1S2`, the EC50 in the assay listed under Mus musculus [5] was more than 30 µM; in the assay listed under Mus musculus [1], 16.5 µM; in the assay filed under Mus musculus [6] it was 1.56 µM. Besides, the IC50 at Trypanothione reductase [4] was determined as 204 µM.
Consider `CCCC(=O)c1ccc2c(c1)N(CCCN(C)C)c1ccccc1S2`, for which the values for the EC50 in the assay filed under Mus musculus [5], in the assay on Trypanosoma brucei [3] and in the assay listed under Mus musculus [7] were more than 30 µM, 3.26 µM and 10 µM, respectively. In addition, on Trypanothione reductase [4], the IC50 came out at 301 µM.
Turning to `CC(=O)c1ccc2c(c1)N(CCCN(C)C)c1cc(C(C)=O)ccc1S2`, the EC50 in the assay listed under Mus musculus [5] and in the assay listed under Mus musculus [1] was more than 30 µM each time. In the assay filed under Mus musculus [8], the ED50 is 10 µM. Further, the IC50 at Trypanothione reductase [4] is 472 µM.
Regarding `NCCCN1c2ccccc2Sc2ccc(Cl)cc21` [NOR2-CHLORPROMAZINE], the I50 result in assay [9] is “Not Active”. The EC50 was 5.9 µM in the assay filed under Mus musculus [5], 10 µM in the assay filed under Mus musculus [1] and less than 3 µM in the assay with Trypanosoma brucei [10]. Also, the IC50 at Trypanothione reductase [4] was found to be 139 µM.
As for `C/C(=N\OCc1ccccc1)c1ccc2c(c1)N(CCCN(C)C)c1cc(Cl)ccc1S2`, the EC50 in the assay listed under Mus musculus [5] is more than 30 µM; in the assay listed under Mus musculus [1] it was 6.78 µM; in the assay filed under Mus musculus [6] it was 3.5 µM. At Trypanothione reductase [4], the IC50 amounted to 199 µM.
With `CO/N=C(/C)c1ccc2c(c1)N(CCCN(C)C)c1ccccc1S2`, the EC50 in the assay listed under Mus musculus [5] and in the assay listed under Mus musculus [1] was more than 30 µM in each case. The ED50 in the assay filed under Mus musculus [8] was 10 µM. The IC50 at Trypanothione reductase [4] amounted to 351 µM.
Regarding `c1ccc2c(c1)Nc1ccccc1S2` [PHENOTHIAZINE], the I50 entry at Trypanothione reductase [11] is recorded as “No inhibition”.
